Key:
IMPDH1(546)-Y12A-S477D = IMPDH1(546)-Y12A-S477D (Homo sapiens, UniProt P20839, S477D/Y12A); assay: IMPDH1 activity assay, GTP inhibition; format: biochemical
Procedure, shortened: (§1)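 Enzyme at 1 µM in pH 7.0 HEPES/KCl/DTT activity buffer, preincubated 30 min at 20°C with 1 mM ATP, 1 mM IMP, 1 mM MgCl2 and graded GTP. Reaction started with 300 µM NAD+. NADH followed at 340 nm (25°C, per minute, 15 min) against a standard curve. Specific activity from the 2–7 min slope; three measurements per point. IC50 and Hill coefficient from a least-squares four-parameter fit, 90% confidence intervals.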

IMPDH1(546)-S477D = IMPDH1(546)-S477D (Homo sapiens, UniProt P20839, S477D); assay: IMPDH1 activity assay, GTP inhibition; format: biochemical
Procedure, shortened: (§2)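 Recombinant human retinal-variant enzyme (E. coli BL21(DE3), 6xHis-SUMO tag removed by ULP1, gel filtration). Enzyme diluted ≥100-fold to 1 µM in pH 7.0 HEPES/KCl/DTT buffer. Preincubated 30 min at 20°C with 1 mM ATP, 1 mM IMP, 1 mM MgCl2 and varying GTP. Started with 300 µM NAD+. NADH read at A340, 25°C, each minute for 15 min. Rate from a 2–7 min slope. Triplicate; four-parameter variable-slope fit with 90% CI.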

IMPDH1(595)-WT = IMPDH1(595)-WT (Homo sapiens, UniProt P20839); assay: IMPDH1 activity assay, GTP inhibition; format: biochemical
Procedure, shortened: as §2

IMPDH1(595)-Y12A-S477D = IMPDH1(595)-Y12A-S477D (Homo sapiens, UniProt P20839, S477D/Y12A); assay: IMPDH1 activity assay, GTP inhibition; format: biochemical
Procedure, shortened: as §1

IMPDH1(595)-Y12A = IMPDH1(595)-Y12A (Homo sapiens, UniProt P20839, Y12A); assay: IMPDH1 activity assay, GTP inhibition; format: biochemical
Procedure, shortened: as §1

IMPDH1(546)-WT = IMPDH1(546)-WT (Homo sapiens, UniProt P20839); assay: IMPDH1 activity assay, GTP inhibition; format: biochemical
Procedure, shortened: as §2

IMPDH1(595)-S477D = IMPDH1(595)-S477D (Homo sapiens, UniProt P20839, S477D); assay: IMPDH1 activity assay, GTP inhibition; format: biochemical
Procedure, shortened: as §2

IMPDH1(546)-Y12A = IMPDH1(546)-Y12A (Homo sapiens, UniProt P20839, Y12A); assay: IMPDH1 activity assay, GTP inhibition; format: biochemical
Procedure, shortened: as §1

HeLa cells = assay: Ribavirin-induced IMPDH filament assembly in cells, immunofluorescence; format: cell-based, human; conditions: 1 mM ribavirin for 2 h
Procedure, shortened: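 HeLa (ATCC CCL-2) in DMEM/10% FBS, 37°C, 5% CO2. Seeded 4×10^4 cells/well on chambered glass slides and transfected next day with 328 ng plasmid (TransIT-HeLaMONSTER). After 48 h, fixed in 4% paraformaldehyde and Triton-permeabilised. Stained with anti-IMPDH2 (endogenous plus transfected), anti-FLAG and DAPI. Imaged by widefield 40×. Two biological replicates, ≥100 cells counted per condition.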

[1] = Hill coefficient of GTP inhibition curve

Chain of IMPDH1(546)-Y12A (P20839 1-509 Y12A): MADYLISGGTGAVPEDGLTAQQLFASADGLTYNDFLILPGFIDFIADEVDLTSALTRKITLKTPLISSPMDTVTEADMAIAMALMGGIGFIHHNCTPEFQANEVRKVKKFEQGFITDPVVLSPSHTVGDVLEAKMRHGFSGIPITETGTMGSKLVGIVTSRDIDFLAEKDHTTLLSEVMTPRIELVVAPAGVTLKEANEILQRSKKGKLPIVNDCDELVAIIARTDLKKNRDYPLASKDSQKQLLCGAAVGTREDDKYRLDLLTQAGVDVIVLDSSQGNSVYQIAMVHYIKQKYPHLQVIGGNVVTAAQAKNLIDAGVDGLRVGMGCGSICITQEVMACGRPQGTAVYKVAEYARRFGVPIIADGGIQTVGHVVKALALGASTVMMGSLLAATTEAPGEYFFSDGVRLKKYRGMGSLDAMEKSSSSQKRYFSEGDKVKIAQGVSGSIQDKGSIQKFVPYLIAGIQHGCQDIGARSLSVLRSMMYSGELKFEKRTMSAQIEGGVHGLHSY
Chain of IMPDH1(595)-Y12A (P20839 1-509 Y12A): as above
Chain of IMPDH1(595)-WT (P20839 1-558 isoform P20839-3 limits assumed): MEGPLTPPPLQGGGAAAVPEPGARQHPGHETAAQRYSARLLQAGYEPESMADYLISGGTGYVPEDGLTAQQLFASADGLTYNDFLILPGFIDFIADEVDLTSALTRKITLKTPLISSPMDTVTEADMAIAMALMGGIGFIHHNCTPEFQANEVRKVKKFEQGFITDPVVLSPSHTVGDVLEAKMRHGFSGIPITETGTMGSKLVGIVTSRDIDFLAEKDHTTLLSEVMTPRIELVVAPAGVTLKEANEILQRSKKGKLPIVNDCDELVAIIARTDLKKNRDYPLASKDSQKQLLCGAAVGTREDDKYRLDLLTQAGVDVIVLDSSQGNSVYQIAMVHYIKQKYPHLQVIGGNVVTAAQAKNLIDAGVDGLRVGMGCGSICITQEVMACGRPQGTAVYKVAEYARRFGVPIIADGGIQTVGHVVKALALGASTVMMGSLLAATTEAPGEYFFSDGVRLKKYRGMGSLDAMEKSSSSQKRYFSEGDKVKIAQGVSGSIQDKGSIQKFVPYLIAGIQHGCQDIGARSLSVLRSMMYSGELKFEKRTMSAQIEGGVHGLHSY
Chain of IMPDH1(546)-Y12A-S477D (P20839 1-509 Y12A/S477D): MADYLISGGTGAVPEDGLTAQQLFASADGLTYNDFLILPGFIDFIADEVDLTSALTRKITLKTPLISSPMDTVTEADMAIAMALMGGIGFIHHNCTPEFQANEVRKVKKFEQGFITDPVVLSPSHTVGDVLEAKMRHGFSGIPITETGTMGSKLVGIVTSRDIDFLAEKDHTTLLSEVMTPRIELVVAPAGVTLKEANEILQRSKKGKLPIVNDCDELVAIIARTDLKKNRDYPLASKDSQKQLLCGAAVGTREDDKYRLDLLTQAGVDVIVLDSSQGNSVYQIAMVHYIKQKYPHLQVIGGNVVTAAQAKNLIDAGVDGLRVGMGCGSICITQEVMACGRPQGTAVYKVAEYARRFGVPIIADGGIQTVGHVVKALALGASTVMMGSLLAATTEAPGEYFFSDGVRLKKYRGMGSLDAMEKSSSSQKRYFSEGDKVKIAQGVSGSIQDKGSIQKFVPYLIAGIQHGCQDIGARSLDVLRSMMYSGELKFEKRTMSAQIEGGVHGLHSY
Chain of IMPDH1(595)-Y12A-S477D (P20839 1-509 Y12A/S477D): as above
Chain of IMPDH1(595)-S477D (P20839 1-509 S477D): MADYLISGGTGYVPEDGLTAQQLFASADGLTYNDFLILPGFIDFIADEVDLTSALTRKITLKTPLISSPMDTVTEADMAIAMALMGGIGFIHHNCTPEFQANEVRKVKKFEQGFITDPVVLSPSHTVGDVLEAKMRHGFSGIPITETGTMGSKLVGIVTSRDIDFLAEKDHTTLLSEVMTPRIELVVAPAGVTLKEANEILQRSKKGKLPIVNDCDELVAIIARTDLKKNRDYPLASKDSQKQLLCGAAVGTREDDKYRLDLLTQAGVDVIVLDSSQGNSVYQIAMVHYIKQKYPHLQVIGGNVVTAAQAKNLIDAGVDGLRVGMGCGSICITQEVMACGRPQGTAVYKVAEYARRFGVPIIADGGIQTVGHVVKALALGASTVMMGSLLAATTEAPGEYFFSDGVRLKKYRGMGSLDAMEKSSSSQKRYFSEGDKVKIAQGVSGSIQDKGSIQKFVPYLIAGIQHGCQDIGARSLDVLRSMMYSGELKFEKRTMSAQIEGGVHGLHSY
Chain of IMPDH1(546)-S477D (P20839 1-509 S477D): as above
Chain of IMPDH1(546)-WT (P20839 1-509 limits assumed): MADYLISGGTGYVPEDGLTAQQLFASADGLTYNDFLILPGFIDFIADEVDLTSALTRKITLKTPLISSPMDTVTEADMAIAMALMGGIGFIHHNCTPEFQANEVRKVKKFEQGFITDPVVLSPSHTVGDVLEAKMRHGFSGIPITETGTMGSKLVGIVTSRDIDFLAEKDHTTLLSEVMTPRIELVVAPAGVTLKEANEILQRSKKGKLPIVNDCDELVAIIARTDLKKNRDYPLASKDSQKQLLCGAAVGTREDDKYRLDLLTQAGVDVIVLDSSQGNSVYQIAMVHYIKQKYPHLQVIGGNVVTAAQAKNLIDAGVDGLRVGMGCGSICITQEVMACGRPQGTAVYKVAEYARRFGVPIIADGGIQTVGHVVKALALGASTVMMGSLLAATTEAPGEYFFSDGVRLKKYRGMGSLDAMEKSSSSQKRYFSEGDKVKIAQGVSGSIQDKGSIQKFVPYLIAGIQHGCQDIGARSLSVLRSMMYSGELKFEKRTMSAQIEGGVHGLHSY

Row | SMILES | IC50 (IMPDH1(546)-Y12A-S477D) [µM] | Hill best-fit (IMPDH1(546)-Y12A-S477D; [1]) | IC50 (IMPDH1(546)-S477D) [µM] | Hill best-fit (IMPDH1(546)-S477D; [1]) | IC50 (IMPDH1(595)-WT) [µM] | Hill best-fit (IMPDH1(595)-WT; [1]) | IC50 (IMPDH1(595)-Y12A-S477D) [µM] | Hill best-fit (IMPDH1(595)-Y12A-S477D; [1]) | IC50 (IMPDH1(595)-Y12A) [µM] | Hill best-fit (IMPDH1(595)-Y12A; [1]) | IC50 (IMPDH1(546)-WT) [µM] | Hill best-fit (IMPDH1(546)-WT; [1]) | IC50 (IMPDH1(595)-S477D) [µM] | Hill best-fit (IMPDH1(595)-S477D; [1]) | IC50 (IMPDH1(546)-Y12A) [µM] | Hill best-fit (IMPDH1(546)-Y12A; [1]) | Percentage of transfected cells containing filaments (HeLa cells; cells transfected with FLAG-tagged IMPDH1(546)-S477A) [%] | Percentage of transfected cells containing filaments (HeLa cells; cells transfected with FLAG-tagged IMPDH1(546)-S477D) [%] | Percentage of transfected cells containing filaments (HeLa cells; cells transfected with FLAG-tagged IMPDH1(595)-S477D) [%]
1 | Nc1nc2c(ncn2[C@@H]2O[C@H](COP(=O)(O)OP(=O)(O)OP(=O)(O)O)[C@@H](O)[C@H]2O)c(=O)[nH]1 [GTP, guanosine triphosphate] | 458 | 4.2 | 486 | 3.7 | 1150 | 2.3 | 464 | 4.1 | 473 | 4.5 | 757 | 4.6 | 603 | 3.7 | 538 | 4.0 |  |  | 
2 | NC(=O)c1ncn([C@@H]2O[C@H](CO)[C@@H](O)[C@H]2O)n1 [ribavirin] |  |  |  |  |  |  |  |  |  |  |  |  |  |  |  |  | 100 | 2 | 2

From article PMC10849882 (The Journal of Cell Biology, 2024)
